These results are taken from ChEMBL document CHEMBL3526095, “Characterization of the in vitro and in vivo metabolism and disposition and cytochrome P450 inhibition/induction profile of saxagliptin in human” (Drug Metab Dispos, 2012).

The nature of series [1]: Drug metabolism in human assessed as drug excretion in feces at 50 mg, po after 72 to 96 hrs by liquid scintillation counting. The class given is ADME, organism-based. As to conditions: in vivo. Put shortly:
(§1)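 Healthy males received a single 50-mg oral [14C]saxagliptin solution (91.5 µCi) after a 10-h fast. Urine collected 0–12 h, 12–24 h, then at 24-h intervals to 168 h; feces collected at 24-h intervals. Radioactivity counted by LSC: urine directly, feces as ~20% w/w homogenate combusted before counting. Result expressed as % of actual dose, based on syringe weights.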

Series [2] has as its system Liver microsome. Briefly: Drug metabolism in human liver microsomes assessed as formation of 5-hydroxy saxagliptin at 1 uM after 30 mins by LC-MS/MS analysis in presence of ketoconazole and troleandomycin.
Series [3] in a line: Drug metabolism in human assessed as drug excretion in feces at 50 mg, po after 96 to 144 hrs by liquid scintillation counting. The class given is ADME, organism-based. As to conditions: in vivo. A digest of the protocol: as §1
Series [4] deals with Liver microsome. Briefly: Drug metabolism in human liver microsomes assessed as formation of 5-hydroxy saxagliptin at 10 uM after 1 hr by LC-MS/MS analysis in absence of NADPH. The class given is ADME. Background: Liver microsomes are vesicles of endoplasmic reticulum, rich in cytochrome P450 enzymes.
Series [5] is described as follows: Drug metabolism in human assessed as drug excretion in urine at 50 mg, po after 12 to 24 hrs by liquid scintillation counting. As to conditions: in vivo. Type of series: ADME, organism-based. Put shortly: as §1
The nature of series [6]: Drug metabolism in human assessed as drug excretion in urine at 50 mg, po up to 12 hrs by liquid scintillation counting. Type of series: ADME, organism-based. The following applies: in vivo. Put shortly:
as §1

Series [7] relates to Liver microsome. Briefly: Drug metabolism in human liver microsomes assessed as formation of 5-hydroxy saxagliptin at 10 uM after 30 mins by LC-MS/MS analysis in presence of 1-aminobenzotriazole.
The nature of series [8]: Drug metabolism in human assessed as drug excretion in feces at 50 mg, po after 24 to 48 hrs by liquid scintillation counting. The class given is ADME, organism-based. The following applies: in vivo. A digest of the protocol: as §1
The test system of series [9] is Liver microsome. Nature of the series: Drug metabolism in human liver microsomes assessed as formation of mono-hydroxylated metabolite at 10 uM after 1 hr by LC-MS/MS analysis in presence of NADPH. The class given is ADME. A digest of the protocol:
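Pooled HLM at 1 mg/ml protein, incubated with 10 µM [14C]saxagliptin and 1 mM NADPH in 100 mM phosphate buffer pH 7.4 at 37°C for 60 min. Quenched with ice-cold acetonitrile; supernatant analysed by LC-MS/MS and off-line radioanalysis.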

Series [10] can be described thus: Drug metabolism in human assessed as drug excretion in urine at 50 mg, po after 24 to 48 hrs by liquid scintillation counting. The class given is ADME, organism-based. As to conditions: in vivo. A digest of the protocol: as §1
Series [11] is described as follows: Drug metabolism in human assessed as total drug excretion in urine at 50 mg, po up to 168 hrs by liquid scintillation counting. The class given is ADME, organism-based. As to conditions: in vivo. Put shortly:
as §1

The nature of series [12]: Drug metabolism in human assessed as drug excretion in feces at 50 mg, po after 48 to 72 hrs by liquid scintillation counting. Type of series: ADME, organism-based. As to conditions: in vivo. A digest of the protocol: as §1
Series [13] in a line: Drug metabolism in human assessed as total drug excretion in feces at 50 mg, po up to 144 hrs by liquid scintillation counting. As to conditions: in vivo. Type of series: ADME, organism-based. Put shortly: as §1
Series [14] is described as follows: Drug metabolism in human assessed as drug excretion in urine at 50 mg, po after 48 to 168 hrs by liquid scintillation counting. Type of series: ADME, organism-based. The following applies: in vivo. A digest of the protocol: as §1
A short description of series [15]: Drug metabolism in human assessed as drug excretion in feces at 50 mg, po up to 24 hrs by liquid scintillation counting. The following applies: in vivo. The class given is ADME, organism-based. Put shortly: as §1
Substrate in series [16]: N#C[C@@H]1C[C@@H]2C[C@@H]2N1C(=O)[C@@H](N)C12CC3CC(CC(O)(C3)C1)C2
Briefly: Drug metabolism in assessed as human CYP3A5-mediated formation of 5-hydroxy saxagliptin Michaelis-Menten kinetic analysis. Type of series: ADME. A digest of the protocol: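 M2 formation kinetics measured in triplicate at twelve saxagliptin concentrations from 1 to 800 µM. Enzyme source was pooled HLM (0.25 mg/ml, 30 min, 37°C) or expressed CYP3A4 or CYP3A5 (10 pmol/ml, 10 min). Incubations contained 1 mM NADPH and 2 mM MgCl2 in phosphate buffer pH 7.4.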

With `N#C[C@@H]1C[C@@H]2C[C@@H]2N1[14C](=O)[14C@@H](N)C12CC3CC(CC(O)(C3)C1)C2`, the Drug excretion in series [1] was found to be 1.13%; in series [3] it was 2.39%; in series [5] it was 3.26%; in series [6], 68.15%; in series [8], 8.46%; in [10], 1.9%. Further, the Drug excretion in [11] is given as 74.89%; in [12], 2.86%; in series [13], 22.05%; in series [14], 1.6%; in [15] it was 7.22%. Moreover, the Drug metabolism result in [2] was “metabolite_not_detected”; in series [4], “metabolite_not_detected”; in series [7], “metabolite_not_detected”; in series [9], “metabolite_detected”.

B1: Cytochrome P450 3A5 (Homo sapiens) (protein)
chain: MDLIPNLAVETWLLLAVSLVLLYLYGTRTHGLFKRLGIPGPTPLPLLGNVLSYRQGLWKFDTECYKKYGKMWGTYEGQLPVLAITDPDVIRTVLVKECYSVFTNRRSLGPVGFMKSAISLAEDEEWKRIRSLLSPTFTSGKLKEMFPIIAQYGDVLVRNLRREAEKGKPVTLKDIFGAYSMDVITGTSFGVNIDSLNNPQDPFVESTKKFLKFGFLDPLFLSIILFPFLTPVFEALNVSLFPKDTINFLSKSVNRMKKSRLNDKQKHRLDFLQLMIDSQNSKETESHKALSDLELAAQSIIFIFAGYETTSSVLSFTLYELATHPDVQQKLQKEIDAVLPNKAPPTYDAVVQMEYLDMVVNETLRLFPVAIRLERTCKKDVEINGVFIPKGSMVVIPTYALHHDPKYWTEPEEFRPERFSKKKDSIDPYIYTPFGTGPRNCIGMRFALMNMKLALIRVLQNFSFKPCKETQIPLKLDTQGLLQPEKPIVLKVDSRDGTLSGE
For the molecule B1, in series [16], the Km (commonly the substrate concentration at which the rate is half of its maximum) worked out at 252 µM and the Vmax (in general, the top rate of the reaction or transport when substrate is in excess) came out at 2.4e-05 µmol/min.
